Columns and labels:
Type in all cases: functional
[1] = In vitro determination of lactone level in human plasma after administration of compound at 4 hour
Procedure, shortened: (§1)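 Drug (500 ng, in methanol) added to 1 mL of human or mouse plasma and incubated at 37 °C. 100-µL aliquots taken at 0.5–6 h. Analysis by C-8 HPLC (30% acetonitrile/water/0.1% acetic acid) with fluorescence at 347/418 nm. Percent lactone: lactone/total drug for the parent; drug at each time relative to t = 0 for the ester.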

[2] = In vitro determination of lactone level in human plasma after administration of compound at 6 hour; procedure, shortened: as §1
Mus musculus [3] = assay: In vitro determination of lactone level in mouse plasma after administration of compound at 2 hour; procedure, shortened: as §1
Mus musculus [4] = assay: In vitro determination of lactone level in mouse plasma after administration of compound at 6 hour; procedure, shortened: as §1
[5] = In vitro determination of lactone level in human plasma after administration of compound at 1 hour; procedure, shortened: as §1
Mus musculus [6] = assay: In vitro determination of lactone level in mouse plasma after administration of compound at 1 hour; procedure, shortened: as §1
[7] = In vitro determination of lactone level in human plasma after administration of compound at 0 hour; procedure, shortened: as §1
[8] = In vitro determination of lactone level in human plasma after administration of compound at 2 hour; procedure, shortened: as §1
Mus musculus [9] = assay: In vitro determination of tlactone level in mouse plasma after administration of compound at 0 hour
Procedure, shortened: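 Mouse plasma (1 mL) was spiked with 500 ng drug in methanol and incubated at 37 °C, with aliquots taken over time starting at t = 0 h. Percent lactone was derived by reverse-phase C-8 HPLC with fluorescence detection and peak-area integration. For parent camptothecins it was lactone/total drug; for esters it was drug at each time point/drug at t = 0 h.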

Mus musculus [10] = assay: In vitro determination of lactone level in mouse plasma after administration of compound at 4 hour; procedure, shortened: as §1
Mus musculus [11] = assay: In vitro determination of lactone level in mouse plasma after administration of compound at 0 hour; procedure, shortened: as §1
Mus musculus [12] = assay: Change in the body weight of mice during the test time period after 48 days at a dose of 5 mg/kg
Mus musculus [13] = assay: Change in the body weight of mice during the test time period after 56 days at a dose of 7 mg/kg
Mus musculus [14] = assay: Change in the body weight of mice during the test time period after 56 days at a dose of 6 mg/kg
Mus musculus [15] = assay: Change in the body weight of mice during the test time period after 27 days at a dose of 7 mg/kg
Mus musculus [16] = assay: Change in the body weight of mice during the test time period after 21 days at a dose of 6 mg/kg
Mus musculus [17] = assay: Change in the body weight of mice during the test time period after 34 days at a dose of 5 mg/kg
Mus musculus [18] = assay: Change in the body weight of mice during the test time period after 41 days at a dose of 6 mg/kg
Mus musculus [19] = assay: Change in the body weight of mice during the test time period after 21 days at a dose of 5 mg/kg
Mus musculus [20] = assay: Change in the body weight of mice during the test time period after 48 days at a dose of 6 mg/kg
Mus musculus [21] = assay: Change in the body weight of mice during the test time period after 48 days at a dose of 7 mg/kg
Mus musculus [22] = assay: Change in the body weight of mice during the test time period after 41 days at a dose of 7 mg/kg
Mus musculus [23] = assay: Change in the body weight of mice during the test time period after 21 days at a dose of 7 mg/kg
Mus musculus [24] = assay: Change in the body weight of mice during the test time period after 27 days at a dose of 8 mg/kg
Mus musculus [25] = assay: Change in the body weight of mice during the test time period after 41 days at a dose of 8 mg/kg
Mus musculus [26] = assay: Change in the body weight of mice during the test time period after 34 days at a dose of 7 mg/kg
Mus musculus [27] = assay: Change in the body weight of mice during the test time period after 41 days at a dose of 5 mg/kg
Mus musculus [28] = assay: Change in the body weight of mice during the test time period after 56 days at a dose of 8 mg/kg
Mus musculus [29] = assay: Change in the body weight of mice during the test time period after 27 days at a dose of 5 mg/kg
Mus musculus [30] = assay: Change in the body weight of mice during the test time period after 56 days at a dose of 5 mg/kg
Mus musculus [31] = assay: Change in the body weight of mice during the test time period after 21 days at a dose of 8 mg/kg
Mus musculus [32] = assay: Change in the body weight of mice during the test time period after 27 days at a dose of 6 mg/kg
Mus musculus [33] = assay: Change in the body weight of mice during the test time period after 34 days at a dose of 8 mg/kg
Mus musculus [34] = assay: Change in the body weight of mice during the test time period after 48 days at a dose of 8 mg/kg
Mus musculus [35] = assay: Change in the body weight of mice during the test time period after 34 days at a dose of 6 mg/kg

## CC[C@@]1(O)C(=O)OCc2c1cc1n(c2=O)Cc2cc3ccccc3nc2-1 [CAMPTOTHECIN]
[1]
  Lactone: 0%
[2]
  Lactone: 0%
Mus musculus [3]
  Lactone: 35%
Mus musculus [4]
  Lactone: 18%
[5]
  Lactone: 12%
Mus musculus [6]
  Lactone: 42%
[7]
  Lactone: 100%
[8]
  Lactone: 0.5%
Mus musculus [9]
  Lactone: 100%
Mus musculus [10]
  Lactone: 18%

## CCC(=O)O[C@]1(CC)C(=O)OCc2c1cc1n(c2=O)Cc2cc3c([N+](=O)[O-])cccc3nc2-1
[2]
  Lactone: 64.4%
Mus musculus [4]
  Lactone: 84.3%
Mus musculus [11]
  Lactone: 100%
[5]
  Lactone: 93.7%
Mus musculus [6]
  Lactone: 97.7%
[7]
  Lactone: 100%

## CC[C@@]1(O)C(=O)OCc2c1cc1n(c2=O)Cc2cc3c([N+](=O)[O-])cccc3nc2-1 [RUBITECAN]
[2]
  Lactone: 0%
Mus musculus [11]
  Lactone: 100%
[5]
  Lactone: 7%
Mus musculus [6]
  Lactone: 30%
[7]
  Lactone: 100%

## CCC(=O)O[C@]1(CC)C(=O)OCc2c1cc1n(c2=O)Cc2cc3ccccc3nc2-1 [CAMPTOTHECIN-20-O-PROPIONATE]
Mus musculus [12]
  Body weight: 32.9 g
Mus musculus [13]
  Body weight: 31.5 g
Mus musculus [14]
  Body weight: 32.2 g
Mus musculus [15]
  Body weight: 31.7 g
[1]
  Lactone: 68%
Mus musculus [16]
  Body weight: 32.9 g
Mus musculus [17]
  Body weight: 34.4 g
[2]
  Lactone: 56%
Mus musculus [18]
  Body weight: 33.5 g
Mus musculus [19]
  Body weight: 33 g
Mus musculus [20]
  Body weight: 34 g
Mus musculus [4]
  Lactone: 85%
Mus musculus [21]
  Body weight: 31.6 g
Mus musculus [22]
  Body weight: 31.1 g
Mus musculus [23]
  Body weight: 30.8 g
Mus musculus [24]
  Body weight: 34.1 g
Mus musculus [25]
  Body weight: 33.4 g
Mus musculus [26]
  Body weight: 30.6 g
Mus musculus [27]
  Body weight: 33.5 g
Mus musculus [11]
  Lactone: 100%
Mus musculus [28]
  Body weight: 33.2 g
Mus musculus [29]
  Body weight: 33.7 g
[5]
  Lactone: 86%
Mus musculus [30]
  Body weight: 33.2 g
Mus musculus [31]
  Body weight: 32.9 g
Mus musculus [32]
  Body weight: 33.4 g
Mus musculus [33]
  Body weight: 34 g
Mus musculus [34]
  Body weight: 33.9 g
Mus musculus [6]
  Lactone: 97.5%
[7]
  Lactone: 100%
Mus musculus [35]
  Body weight: 33.8 g
[8]
  Lactone: 77%

Source: ChEMBL document CHEMBL1131202, “Alkyl esters of camptothecin and 9-nitrocamptothecin: synthesis, in vitro pharmacokinetics, toxicity, and antitumor activity” (1998)
